Columns and labels:
Syrian golden hamster [1] = test: Inhibition of cholesterol synthesis in golden syrian hamster assessed as reduction of [14C]-cholesterol level at 10 mg/kg, po followed by 3 hrs after treated with 80 uCi, ip of [14C]-sodium acetate measured after 5 hrs by liquid scintillation counting relative to control; format: functional; conditions: Mesocricetus auratus
In short: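 Separate hamster groups dosed po at 10 mg/kg at t = 0 h. 14C sodium acetate ip at t = 3 h, blood 14C cholesterol at t = 5 h. Percent change vs untreated controls, n = 8/group.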

[2] = target: T1, 3-hydroxy-3-methylglutaryl-coenzyme A reductase (Rattus norvegicus, UniProt P51639); test: Inhibition of HMG-CoA reductase in Sprague-Dawley rat liver microsomes using [14C]HMG-CoA as substrate preincubated for 0.5 hrs before substrate addition measured after 0.75 hrs by beta scintillation counting; design: species or system Microsome
T1 sequence (P51639 whole entry): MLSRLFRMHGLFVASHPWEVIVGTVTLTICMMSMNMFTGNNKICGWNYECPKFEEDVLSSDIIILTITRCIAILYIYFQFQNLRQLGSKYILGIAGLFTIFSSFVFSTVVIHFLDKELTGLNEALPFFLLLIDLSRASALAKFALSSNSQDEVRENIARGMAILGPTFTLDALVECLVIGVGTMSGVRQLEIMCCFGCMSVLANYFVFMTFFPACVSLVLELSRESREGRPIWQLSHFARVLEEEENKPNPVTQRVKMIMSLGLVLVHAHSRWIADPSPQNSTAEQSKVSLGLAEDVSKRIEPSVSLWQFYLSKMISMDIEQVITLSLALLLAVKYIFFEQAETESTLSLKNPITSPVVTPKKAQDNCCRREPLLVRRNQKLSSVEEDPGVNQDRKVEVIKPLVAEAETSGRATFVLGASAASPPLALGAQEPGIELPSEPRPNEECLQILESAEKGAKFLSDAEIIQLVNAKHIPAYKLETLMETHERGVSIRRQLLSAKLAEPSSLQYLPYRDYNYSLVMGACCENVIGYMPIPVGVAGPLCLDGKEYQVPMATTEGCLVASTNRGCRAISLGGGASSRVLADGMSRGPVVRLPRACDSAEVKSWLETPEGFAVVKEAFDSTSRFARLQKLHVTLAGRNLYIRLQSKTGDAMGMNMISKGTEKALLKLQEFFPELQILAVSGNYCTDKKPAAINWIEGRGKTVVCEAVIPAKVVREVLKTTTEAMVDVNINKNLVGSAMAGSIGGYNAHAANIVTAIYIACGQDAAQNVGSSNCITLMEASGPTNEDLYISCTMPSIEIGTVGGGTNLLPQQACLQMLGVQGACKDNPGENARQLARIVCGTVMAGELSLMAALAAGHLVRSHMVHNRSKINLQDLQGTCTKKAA
In short: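 Enzyme inhibition was measured in an HMG-CoA reductase preparation from rat microsomes. IC50 is reported as mean ± SEM of n ≥ 2 independent determinations.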

[3] = Lipophilicity, log D of the compound at pH 7.4 by shake flask method; format: physicochemical; conditions: buffer
In short: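 Log D at pH 7.4 by shake flask.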

L6 [4] = test: Inhibition of cholesterol synthesis in rat L6 cells assessed as reduction of [14C]-cholesterol level using [14C]-acetic acid preincubated for 3 hrs before addition of [14C]-acetic acid by scintillation counting; format: functional, cell-based
In short: (§1)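 Cholesterol synthesis inhibition measured in rat hepatocytes and rat myocyte cell line, giving IC50 for each. Mean ± SEM of n ≥ 2 independent determinations.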

Syrian golden hamster [5] = test: Inhibition of cholesterol synthesis in golden syrian hamster assessed as reduction of [14C]-cholesterol level at 10 mg/kg, po followed by 2 hrs after treated with 80 uCi, ip of [14C]-sodium acetate measured after 4 hrs by liquid scintillation counting relative to control; format: functional; conditions: Mesocricetus auratus
In short: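 Hamsters dosed po at 10 mg/kg at t = 0 h. Intraperitoneal 14C sodium acetate at t = 2 h, blood drawn at t = 4 h for 14C cholesterol. Percent inhibition vs untreated controls, n = 8/group.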

L6 [6] = test: Selectivity ratio of IC50 for cholesterol synthesis in rat L6 cells to IC50 for cholesterol synthesis in rat hepatocytes
Hepatocyte = test: Inhibition of cholesterol synthesis in rat hepatocytes assessed as reduction of [14C]-cholesterol level using [14C]-acetic acid preincubated for 4 hrs before addition of [14C]-acetic acid by liquid scintillation counting; format: functional, cell-based; in short: as §1

## O=C(O)C[C@H](O)C[C@H](O)CCn1c(-c2ccc(F)cc2)nc(C(=O)NCc2ccccc2F)c1C1CC1
Syrian golden hamster [1]
  inhibition in vivo at 10 mg/kg: -4%
[2]
  IC50: 1.5 nM
[3]
  logD: 0.08
L6 [4]
  IC50: 27200 nM

## CCc1c(C(=O)NCc2ccccc2)nc(-c2ccc(F)cc2)n1CC[C@@H](O)C[C@@H](O)CC(=O)O
[2]
  IC50: 123 nM

## Cc1c(C(=O)NCc2ccccc2)nc(-c2ccc(F)cc2)n1CC[C@@H](O)C[C@@H](O)CC(=O)O
[2]
  IC50: 94 nM

## CCCc1c(C(=O)NCc2ccccc2)nc(-c2ccc(F)cc2)n1CC[C@@H](O)C[C@@H](O)CC(=O)O
[2]
  IC50: 26 nM

## CC(C)c1c(C(=O)NCc2ccccc2)nc(-c2ccc(F)cc2)n1CC[C@@H](O)C[C@@H](O)CC(=O)[O-].[Na+]
Syrian golden hamster [1]
  inhibition in vivo at 10 mg/kg: -7%
[3]
  logD: 0.64
Syrian golden hamster [5]
  inhibition in vivo at 10 mg/kg: -53%
L6 [6]
  Ratio IC50: 10100

## O=C([O-])C[C@H](O)C[C@H](O)CCn1c(-c2ccc(F)cc2)nc(C(=O)NCc2ccccc2)c1C1CC1.[Na+]
[2]
  IC50: 1.4 nM
Hepatocyte
  IC50: 0.2 nM
[3]
  logD: 0.03
Syrian golden hamster [5]
  inhibition in vivo at 10 mg/kg: -58%
L6 [4]
  IC50: 632 nM
L6 [6]
  Ratio IC50: 3160

## Cc1ccc(CNC(=O)c2nc(-c3ccc(F)cc3)n(CC[C@@H](O)C[C@@H](O)CC(=O)[O-])c2C2CC2)cc1.[Na+]
Syrian golden hamster [1]
  inhibition in vivo at 10 mg/kg: -36%
[2]
  IC50: 1.7 nM
Hepatocyte
  IC50: 0.1 nM
[3]
  logD: 0.45
Syrian golden hamster [5]
  inhibition in vivo at 10 mg/kg: -79%
L6 [4]
  IC50: 178 nM
L6 [6]
  Ratio IC50: 1780

## Cc1cccc(CNC(=O)c2nc(-c3ccc(F)cc3)n(CC[C@@H](O)C[C@@H](O)CC(=O)[O-])c2C2CC2)c1.[Na+]
Syrian golden hamster [1]
  inhibition in vivo at 10 mg/kg: -50%
[2]
  IC50: 7.2 nM
Hepatocyte
  IC50: 0.3 nM
[3]
  logD: 0.47
Syrian golden hamster [5]
  inhibition in vivo at 10 mg/kg: -54%
L6 [4]
  IC50: 532 nM
L6 [6]
  Ratio IC50: 1770

## Cc1ccccc1CNC(=O)c1nc(-c2ccc(F)cc2)n(CC[C@@H](O)C[C@@H](O)CC(=O)[O-])c1C1CC1.[Na+]
Syrian golden hamster [1]
  inhibition in vivo at 10 mg/kg: 0%
[2]
  IC50: 4.9 nM
Hepatocyte
  IC50: 0.1 nM
[3]
  logD: 0.44
L6 [4]
  IC50: 4850 nM
L6 [6]
  Ratio IC50: 48500

## COc1ccc(CNC(=O)c2nc(-c3ccc(F)cc3)n(CC[C@@H](O)C[C@@H](O)CC(=O)[O-])c2C2CC2)cc1.[Na+]
[2]
  IC50: 1.2 nM
Hepatocyte
  IC50: 0.2 nM
[3]
  logD: 0.02
Syrian golden hamster [5]
  inhibition in vivo at 10 mg/kg: -60%
L6 [4]
  IC50: 6400 nM
L6 [6]
  Ratio IC50: 32000

## COc1cccc(CNC(=O)c2nc(-c3ccc(F)cc3)n(CC[C@@H](O)C[C@@H](O)CC(=O)[O-])c2C2CC2)c1.[Na+]
Syrian golden hamster [1]
  inhibition in vivo at 10 mg/kg: -42%
[2]
  IC50: 1.2 nM
Hepatocyte
  IC50: 0.2 nM
[3]
  logD: 0.11
Syrian golden hamster [5]
  inhibition in vivo at 10 mg/kg: -53%
L6 [4]
  IC50: 538 nM
L6 [6]
  Ratio IC50: 2960

## COc1ccccc1CNC(=O)c1nc(-c2ccc(F)cc2)n(CC[C@@H](O)C[C@@H](O)CC(=O)[O-])c1C1CC1.[Na+]
[2]
  IC50: 7 nM
Hepatocyte
  IC50: 0.1 nM
[3]
  logD: 0.16
L6 [4]
  IC50: 10700 nM
L6 [6]
  Ratio IC50: 107000

## O=C([O-])C[C@H](O)C[C@H](O)CCn1c(-c2ccc(F)cc2)nc(C(=O)NCc2ccc(F)cc2)c1C1CC1.[Na+]
Syrian golden hamster [1]
  inhibition in vivo at 10 mg/kg: 0%
[2]
  IC50: 3.4 nM
Hepatocyte
  IC50: 0.7 nM
[3]
  logD: 0.17
L6 [4]
  IC50: 1620 nM
L6 [6]
  Ratio IC50: 2310

## O=C([O-])C[C@H](O)C[C@H](O)CCn1c(-c2ccc(F)cc2)nc(C(=O)NCc2ccc(F)c(F)c2)c1C1CC1.[Na+]
Syrian golden hamster [1]
  inhibition in vivo at 10 mg/kg: -8%
[2]
  IC50: 1.2 nM
Hepatocyte
  IC50: 0.5 nM
L6 [4]
  IC50: 2780 nM
L6 [6]
  Ratio IC50: 5560

## O=C([O-])C[C@H](O)C[C@H](O)CCn1c(-c2ccc(F)cc2)nc(C(=O)NCc2ccc(F)cc2F)c1C1CC1.[Na+]
[2]
  IC50: 1.2 nM
Hepatocyte
  IC50: 0.2 nM
Syrian golden hamster [5]
  inhibition in vivo at 10 mg/kg: -46%
L6 [4]
  IC50: 4870 nM
L6 [6]
  Ratio IC50: 24350

## Cc1ccc(CNC(=O)c2nc(-c3ccc(F)cc3)n(CC[C@@H](O)C[C@@H](O)CC(=O)[O-])c2C2CC2)cc1F.[Na+]
[2]
  IC50: 4.1 nM
Hepatocyte
  IC50: 0.1 nM
[3]
  logD: 0.69
L6 [4]
  IC50: 224 nM
L6 [6]
  Ratio IC50: 2240

## COc1ccc(CNC(=O)c2nc(-c3ccc(F)cc3)n(CC[C@@H](O)C[C@@H](O)CC(=O)[O-])c2C2CC2)cc1F.[Na+]
Syrian golden hamster [1]
  inhibition in vivo at 10 mg/kg: 0%
[2]
  IC50: 3.7 nM
Hepatocyte
  IC50: 0.2 nM
Syrian golden hamster [5]
  inhibition in vivo at 10 mg/kg: -36%
L6 [4]
  IC50: 890 nM
L6 [6]
  Ratio IC50: 4450

## NC(=O)c1ccc(CNC(=O)c2nc(-c3ccc(F)cc3)n(CC[C@@H](O)C[C@@H](O)CC(=O)[O-])c2C2CC2)cc1.[Na+]
Syrian golden hamster [1]
  inhibition in vivo at 10 mg/kg: 0%
[2]
  IC50: 7.2 nM
Hepatocyte
  IC50: 0.4 nM
[3]
  logD: -1.1
L6 [4]
  IC50: > 100000 nM
L6 [6]
  Ratio IC50: > 250000

## CN(C)S(=O)(=O)c1ccc(CNC(=O)c2nc(-c3ccc(F)cc3)n(CC[C@@H](O)C[C@@H](O)CC(=O)[O-])c2C2CC2)cc1.[Na+]
Syrian golden hamster [1]
  inhibition in vivo at 10 mg/kg: 0%
[2]
  IC50: 4.9 nM
Hepatocyte
  IC50: 0.5 nM
[3]
  logD: -0.46
L6 [4]
  IC50: > 100000 nM
L6 [6]
  Ratio IC50: > 200000
